High-throughput results: PubChem, several laboratories
Shown are actives, neighbours in structure and some others; about 5.5% of the full set was active somewhere.
WT yeast gro inh – growth inhibition of WT strain, primary screen, mitochondrial fusion inhibitor project, WT and mutant strains, chemical genetic; mitochondrial fusion phenotypic screen; inhibition, % at 10 µM; 190,000 compounds, 2.1% hits; AID 1362, 2008; in the data active = inhibition above about 58%; tested in S. cerevisiae
Yeast life ext – compounds extending yeast replicative lifespan, primary screen, S. cerevisiae, OD615. AID 775, 2007. 130,000 compounds, 0.68% hits. S. cerevisiae growth with nicotinamide; deaD strain in restrictive glucose medium. inhibition of the nicotinamide effect, % at 10 µM;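 active = inhibition above a set limit, placed 3 SD over the median of all compounds, cut at about 26% in these data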
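Material: Modified budding yeast, DeaD strain | Medium: Restrictive glucose medium | Probe or stimulus: 1.5 mM nicotinamide | Dosing: Single dose 10 µM compound, 0.25% DMSO | Times: 48 h at 30 °C | Technique: OD615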
BB579 growth dn – growth inhibitors of yeast BB579 in restrictive medium, primary screen, yeast lifespan-shortening project, S. cerevisiae; OD615, 48 h; 140,000 compounds, 0.51% hits; inhibition, % at 10 µM;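 active = inhibition above a set limit, 3 SD over the mean compound inhibition, cut at about 44% in these data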
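controls = amphotericin B 10 µg/mL, positive | assay system = DeaD yeast strain BB579 | schedule = 48 h compound exposure at 30 °C after 4 h preincubation | detection = OD615 turbidity measurement | medium = restrictive CSMM-D medium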
RAM inhibit – inhibitors of the yeast RAM network, primary screen, dse1pr::URA3 reporter, 5-FOA selection. S. cerevisiae dse1pr::URA3 reporter, 5-FOA growth OD615, 2 d; analog-sensitive cbk1-as2 kinase mutant strain. 190,000 compounds, 1.8% hits. inhibition, % at 50 µM. AID 868, 2007;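 active = inhibition above a set limit, 3 SD over mean compound inhibition, cut at about 8.4% in these data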;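 also: inhibition rescues growth on 5-FOA so higher OD means more RAM inhibition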
KCC2 mod – KCC2 cotransporter modulators, thallium flux, primary screen, cell-based, HEK293 KCC2, FluoZin-2 fluorescence, MLSMR; Solute carrier family 12 member 5 (Homo sapiens), Q9H2X9; KCC2 cells, thallium flux FluoZin-2 fluorescence; B-score of Tl+ flux slope (higher = more flux/activation; lower = inhibition) at 10 µM; 190,000 compounds, 2.2% hits; AID 1456, 2008;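 active = thallium flux slope and its plate-corrected score both differing from the plate sample mean at a set confidence after two filtering rounds, in either direction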;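 also: slope of fluorescence scaled to starting intensity during 10 to 20 s after thallium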
Target sequence (Q9H2X9 whole entry, looked up): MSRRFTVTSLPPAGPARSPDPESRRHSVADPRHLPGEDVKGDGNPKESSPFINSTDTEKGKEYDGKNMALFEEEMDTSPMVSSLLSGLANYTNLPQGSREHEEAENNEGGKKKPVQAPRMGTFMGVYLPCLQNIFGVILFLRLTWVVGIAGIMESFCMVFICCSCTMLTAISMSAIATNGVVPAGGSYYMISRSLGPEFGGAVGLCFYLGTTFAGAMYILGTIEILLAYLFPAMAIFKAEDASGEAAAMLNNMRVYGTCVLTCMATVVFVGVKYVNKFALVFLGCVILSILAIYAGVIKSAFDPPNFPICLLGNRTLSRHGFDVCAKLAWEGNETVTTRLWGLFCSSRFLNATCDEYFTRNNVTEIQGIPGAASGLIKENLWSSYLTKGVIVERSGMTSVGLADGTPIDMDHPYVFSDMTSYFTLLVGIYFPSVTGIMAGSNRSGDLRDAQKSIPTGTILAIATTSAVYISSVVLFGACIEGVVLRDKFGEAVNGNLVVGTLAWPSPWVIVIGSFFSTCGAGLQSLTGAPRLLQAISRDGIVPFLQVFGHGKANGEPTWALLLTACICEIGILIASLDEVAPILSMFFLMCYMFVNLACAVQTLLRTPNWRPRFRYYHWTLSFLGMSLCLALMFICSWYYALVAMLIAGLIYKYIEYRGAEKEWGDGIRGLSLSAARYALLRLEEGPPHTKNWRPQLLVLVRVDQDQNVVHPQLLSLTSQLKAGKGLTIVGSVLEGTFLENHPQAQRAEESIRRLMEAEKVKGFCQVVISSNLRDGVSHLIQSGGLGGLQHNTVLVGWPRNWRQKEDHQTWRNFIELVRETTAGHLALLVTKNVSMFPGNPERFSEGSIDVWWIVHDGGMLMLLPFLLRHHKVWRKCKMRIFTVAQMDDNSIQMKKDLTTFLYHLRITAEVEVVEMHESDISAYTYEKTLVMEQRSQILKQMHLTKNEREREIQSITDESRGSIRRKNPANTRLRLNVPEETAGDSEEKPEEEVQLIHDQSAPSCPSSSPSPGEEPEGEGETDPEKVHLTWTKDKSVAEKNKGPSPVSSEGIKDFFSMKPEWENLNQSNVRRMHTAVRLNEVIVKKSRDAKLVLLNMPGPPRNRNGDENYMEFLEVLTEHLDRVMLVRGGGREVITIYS
RAM efflux-def – 5-FOA growth of efflux-deficient control yeast, dose response, counter-screen for RAM network inhibitor project, S. cerevisiae, OD615 | shares compounds with RAM inhibit | S. cerevisiae efflux-deficient reporter strain, 5-FOA growth OD615, 2 days | max inhibition, % | 1,200 tested, under 10 active; call rule not given here
Large screens that a line does not name were inactive (follow-up assays come after a bar, where shown).

O=C(NC(=S)N(Cc1ccccc1)Cc1ccccc1)c1ccccc1F	RAM inhibit 12, KCC2 mod 65 | RAM efflux-def inactive
CCCCOc1ccc(/C=C2/Sc3ccccc3C2=O)cc1	RAM inhibit 17 | RAM efflux-def inactive
COc1ccc(-c2csc(/C(C#N)=C(\O)CSc3nccn3C)n2)cc1OC	none
CN(C)c1ccc(/C=N/N2CCN(c3ccccn3)CC2)cc1	none (no result: WT yeast gro inh, Yeast life ext, BB579 growth dn, RAM inhibit)
CSc1ccc(Cl)c(C(=O)OCC(=O)Nc2ccccc2OC(F)F)c1	RAM inhibit 16 | RAM efflux-def inactive
CC12CN3CC(C)(CN(C1)C3c1ccccc1F)C2 (configuration not stated)	none (no result: WT yeast gro inh, Yeast life ext, BB579 growth dn, RAM inhibit)
C=CCS/C(N)=N\N=C\c1cc(Br)cc([N+](=O)[O-])c1O	none (no result: WT yeast gro inh, Yeast life ext, BB579 growth dn, RAM inhibit)
CC(C)(C)NC(=O)C(c1cccs1)N(C(=O)c1csnn1)c1ccccc1F (configuration not stated)	none (no result: Yeast life ext, BB579 growth dn, KCC2 mod)
CCOC(=O)c1cc(C#N)c(Oc2cccc(C(F)(F)F)c2)nc1-c1ccccc1	RAM inhibit 13 (no result: KCC2 mod) | RAM efflux-def inactive
COc1ccccc1NC(=O)C(Sc1ccccc1)c1ccccc1 (configuration not stated)	RAM inhibit 11 | RAM efflux-def inactive
COc1ccc(-c2ccc(-c3noc(-c4ccccc4C)n3)c(OC)n2)cc1	RAM inhibit 16 (no result: KCC2 mod) | RAM efflux-def inactive
O=C(CSc1nnc(-c2ccncc2)n1-c1ccccc1Cl)Nc1ccc(C(=O)O)cc1	RAM inhibit 12 (no result: Yeast life ext, BB579 growth dn) | RAM efflux-def inactive
COc1ccc(CCNC(=O)c2ccc(-c3ccc([N+](=O)[O-])cc3)o2)cc1OC	RAM inhibit 11 | RAM efflux-def inactive
CCOC(=O)c1c(NC(=O)COC(=O)CCS(=O)(=O)c2ccc(C)cc2)sc(C)c1C	RAM inhibit 14 | RAM efflux-def inactive
O=C(O)CC1S/C(=N/N=C/c2ccc(Br)cc2)N(c2ccccc2)C1=O (configuration not stated)	RAM inhibit 13 (no result: Yeast life ext, BB579 growth dn) | RAM efflux-def inactive
CCNC(=O)C(CCSC)NS(=O)(=O)c1ccc(C)cc1 (configuration not stated)	none (no result: WT yeast gro inh, Yeast life ext, BB579 growth dn, RAM inhibit)
CCN(C(=O)c1ccco1)c1nnc(-c2ccc(OC)cc2)s1	none (no result: Yeast life ext)
COc1cccc(/C=C/C(=O)OCC(=O)Nc2cc(C(F)(F)F)ccc2Cl)c1	RAM inhibit 12 | RAM efflux-def inactive
O=C(C1CC1)N1N=C(c2ccncc2)CC1(O)C(F)(F)F (configuration not stated)	none (no result: Yeast life ext, BB579 growth dn, KCC2 mod)
O=c1c2ccccc2c(C=NCCc2ccccc2)c(O)n1Cc1ccccc1	RAM inhibit 13 (no result: KCC2 mod) | RAM efflux-def inactive
CCOC(=O)c1cnc2c(C)cccc2c1Nc1cccc(C(=O)O)c1	none (no result: WT yeast gro inh, Yeast life ext, BB579 growth dn, RAM inhibit)
Cc1ccc(NC(=S)N(CCN(C)C)C(C)c2ccco2)cc1C (configuration not stated)	none
O=C(Nc1ccc(F)cc1)C(c1ccccc1)N1CCN(C(=O)c2ccco2)CC1 (configuration not stated)	none
CCNc1nc(N2CCCC2)nc(N2CCCC2)n1	none (no result: Yeast life ext, BB579 growth dn)
CC1(C)C2CCC1(C)C(OC(=O)C[n+]1ccccc1)C2 (configuration not stated)	none (no result: WT yeast gro inh, Yeast life ext, BB579 growth dn, RAM inhibit)
CCN(C(=O)CSc1nnnn1-c1ccccc1)C1CCS(=O)(=O)C1 (configuration not stated)	none (no result: Yeast life ext, BB579 growth dn)
CCCN(CC1CC1)C(=O)COC(=O)c1ccc(CNS(=O)(=O)c2ccc(F)c(Cl)c2)cc1	RAM inhibit 12 | RAM efflux-def inactive
COc1ccc(OC2C(=O)N(Cc3ccc4c(c3)OCO4)C2c2cccs2)cc1 (configuration not stated)	RAM inhibit 13 | RAM efflux-def inactive
O=C(NCc1cccnc1)/C(=C\c1ccc(-c2ccc(Cl)c(Cl)c2)o1)S(=O)(=O)c1ccccc1	none
COc1ccc(-c2ccc(-c3noc(-c4cccc(OC)c4)n3)c(OC)n2)cc1	RAM inhibit 15 (no result: KCC2 mod) | RAM efflux-def inactive
CCc1ccc(OCC(=O)N2c3ccccc3CCc3ccccc32)cc1	WT yeast gro inh 81, RAM inhibit 18 | RAM efflux-def inactive
CC(=O)Nc1ccc(S(=O)(=O)Nc2nc3ccc(C)cc3s2)cc1	none
Fc1ccccc1-c1nc(NCc2ccccc2)c2ccccc2n1	none (no result: WT yeast gro inh, Yeast life ext, BB579 growth dn, RAM inhibit)
c1ccc2cc(Sc3ncnc4c3oc3ccccc34)ccc2c1	RAM inhibit 13 | RAM efflux-def inactive
C=CCOC(=O)C1=C(C)NC(SCC)=C(C#N)C1c1ccc(Cl)cc1 (configuration not stated)	RAM inhibit 13 | RAM efflux-def inactive
COc1ccc(Br)cc1C(=O)Nc1ccccc1-c1ccccc1	RAM inhibit 12 | RAM efflux-def inactive
CCOC(=O)c1cc(C(C)C)sc1NC(=O)COC(=O)CCS(=O)(=O)c1ccccc1	RAM inhibit 13 | RAM efflux-def inactive
O=C(COC(=O)CC(c1ccccc1)c1ccccc1)NCc1ccc(Cl)cc1	WT yeast gro inh 63, RAM inhibit 13 | RAM efflux-def inactive
CN(C)S(=O)(=O)N1CCN(C(=O)c2cccs2)CC1	none (no result: KCC2 mod)
O=C(NCCCN1CCCC1)c1cc(Sc2ccc(F)cc2)nc2ccccc12	none (no result: Yeast life ext, BB579 growth dn)
Cc1ccc2nc(NC(=O)c3cccs3)sc2c1	none
CCC1CCC(c2nnc(-c3ccc([N+](=O)[O-])cc3)o2)CC1 (configuration not stated)	none
O=C(c1ccc([N+](=O)[O-])cc1)n1nc(-c2ccccc2)nc1NCc1ccccc1	none
CC(C)COc1ccc(/C=C2/Sc3ccccc3C2=O)cc1	RAM inhibit 21 | RAM efflux-def inactive
O=C(O)CCCCn1c(SCc2ccccc2Cl)nc2ccsc2c1=O	RAM inhibit 17 (no result: Yeast life ext, BB579 growth dn) | RAM efflux-def inactive
